Results as given in ChEMBL document CHEMBL2150861, “Fibrate-derived N-(methylsulfonyl)amides with antagonistic properties on PPARα” (Eur J Med Chem, 2012).
Calls of active or inactive are those of the source. No cut-off for these calls is given here.

What was measured:
[1] = target: T1, Peroxisome proliferator-activated receptor alpha (Homo sapiens) (UniProt Q07869); test: Transactivation of PPARalpha expressed in HEK293A cells co-expressing GAL4 at 1 to 150 uM after 16 to 18 hrs by luciferase reporter gene assay; format: cell-based; conditions: HEK293-A
T1 sequence (whole entry): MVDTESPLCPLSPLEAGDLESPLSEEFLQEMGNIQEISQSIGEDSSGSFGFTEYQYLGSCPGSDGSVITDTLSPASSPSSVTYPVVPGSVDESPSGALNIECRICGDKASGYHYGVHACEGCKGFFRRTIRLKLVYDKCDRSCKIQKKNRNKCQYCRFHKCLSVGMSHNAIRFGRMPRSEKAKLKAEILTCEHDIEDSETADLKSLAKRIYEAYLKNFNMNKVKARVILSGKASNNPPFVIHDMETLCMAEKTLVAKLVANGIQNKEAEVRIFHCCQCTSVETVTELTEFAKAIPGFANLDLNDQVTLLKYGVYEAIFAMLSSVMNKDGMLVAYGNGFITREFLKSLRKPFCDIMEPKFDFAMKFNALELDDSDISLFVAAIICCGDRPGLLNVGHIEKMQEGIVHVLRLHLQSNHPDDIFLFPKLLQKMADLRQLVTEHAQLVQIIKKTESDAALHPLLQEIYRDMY
Procedure, shortened: (§1)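 HEK293A cells cultured to 70–80% confluency, moved to serum-free medium, then calcium-phosphate co-transfected with GAL4–PPARα, luciferase reporter, renilla and pGEM plasmids. Compounds added 6 h after transfection and run in agonist mode. Firefly luciferase activity measured after 16–18 h. Five concentrations from 1 to 150 µM, at least three separate experiments, EC50 ± SEM.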

[2] = target: T2, Peroxisome proliferator-activated receptor alpha (Homo sapiens, UniProt Q07869); test: (§2) Antagonist activity at PPARalpha expressed in HEK293 cells co-expressing GAL4 assessed as inhibition of GW7647-induced transactivation activity after 16 to 18 hrs by luciferase reporter gene assay; format: functional, cell-based
T2 sequence (Q07869 whole entry): T1 sequence (whole entry)
Procedure, shortened: (§3)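 GAL4–PPARα chimera in HEK293A cells grown to 70–80% confluency over 16 h, then switched to serum-free medium. Cells co-transfected by calcium phosphate with reporter, renilla, pGEM and receptor plasmids. […] Firefly luciferase read after 16–18 h. Five concentrations, 1–150 µM, at least three separate experiments, IC50 ± SEM.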

[3] = target: T3, Peroxisome proliferator-activated receptor gamma (Homo sapiens) (UniProt P37231); test: Transactivation of PPARgamma expressed in HEK293A cells co-expressing GAL4 at the concentration corresponding to IC50 or EC50 on PPARalpha after 16 to 18 hrs by luciferase reporter gene assay; conditions: HEK293-A
T3 sequence (whole entry): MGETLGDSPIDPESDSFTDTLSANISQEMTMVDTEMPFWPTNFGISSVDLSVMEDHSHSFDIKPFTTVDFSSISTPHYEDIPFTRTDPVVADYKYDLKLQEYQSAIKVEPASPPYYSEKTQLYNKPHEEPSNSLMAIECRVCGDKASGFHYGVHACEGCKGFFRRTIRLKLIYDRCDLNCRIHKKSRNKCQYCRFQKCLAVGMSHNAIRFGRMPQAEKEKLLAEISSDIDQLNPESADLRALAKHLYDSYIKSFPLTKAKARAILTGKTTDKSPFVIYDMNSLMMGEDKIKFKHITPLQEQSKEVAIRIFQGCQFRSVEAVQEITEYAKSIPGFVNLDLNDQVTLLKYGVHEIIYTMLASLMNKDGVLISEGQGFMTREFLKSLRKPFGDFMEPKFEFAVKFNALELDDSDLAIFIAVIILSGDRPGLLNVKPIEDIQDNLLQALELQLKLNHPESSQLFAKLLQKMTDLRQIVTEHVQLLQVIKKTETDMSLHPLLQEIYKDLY

[4] = target: T1, Peroxisome proliferator-activated receptor alpha (Homo sapiens); test: Binding affinity to PPARalpha LBD at 100 uM after 2 hrs by TR-FRET analysis
Procedure, shortened: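 After 2 h incubation, excitation at 340 nm and emission at 520 and 495 nm. The 520/495 ratio is normalized to clofibric acid as 100%.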

[5] = target: T1, Peroxisome proliferator-activated receptor alpha (Homo sapiens); test: Transactivation of PPARalpha expressed in HEK293A cells co-expressing GAL4 at 150 uM after 16 to 18 hrs by luciferase reporter gene assay relative to control; format: cell-based; conditions: HEK293-A
Procedure, shortened: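 Single-concentration agonist-mode transactivation: GAL4–PPARα or GAL4–PPARγ chimera, calcium-phosphate transfected into HEK293A cells with reporter, renilla and pGEM plasmids. […] Firefly luciferase read after 16–18 h. Values are ± SEM.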

[6] = target: T2, Peroxisome proliferator-activated receptor alpha; test: Binding affinity to PPARalpha LBD after 2 hrs by TR-FRET analysis
Procedure, shortened: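 TR-FRET competitive binding to PPARα LBD. Five concentrations, three independent experiments. After 2 h incubation, excitation at 340 nm, emission at 520 nm (fluorescein acceptor) and 495 nm (terbium donor). Ratio 520/495 used to derive IC50.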

[7] = target: T3, Peroxisome proliferator-activated receptor gamma (Homo sapiens); test: Antagonist activity at PPARgamma expressed in HEK293A cells co-expressing GAL4 after 16 to 18 hrs by luciferase reporter gene assay; format: functional, cell-based; conditions: HEK293-A
[8] = target: T1, Peroxisome proliferator-activated receptor alpha (Homo sapiens); test: Antagonist activity at PPARalpha expressed in HEK293A cells co-expressing GAL4 assessed as inhibition of GW7647-induced transactivation activity at 1 to 150 uM after 16 to 18 hrs by luciferase reporter gene assay; format: functional, cell-based; conditions: HEK293-A; procedure, shortened: as §3
[9] = target: T2, Peroxisome proliferator-activated receptor alpha; test: Transactivation of PPARalpha expressed in HEK293A cells co-expressing GAL4 after 16 to 18 hrs by luciferase reporter gene assay; format: cell-based, HEK293-A; procedure, shortened: as §1
[10] = target: T1, Peroxisome proliferator-activated receptor alpha (Homo sapiens); test: as §2; format: functional, cell-based; procedure, shortened: as §3

Row | Activity [1] | IC50 [2] [nM] | Activity [3] | Activity [4] | fold change (FC) [5] | IC50 [6] [nM] | inhibition [7] | inhibition [8] | EC50 [9] [nM] | inhibition [10] | SMILES
1 | inactive | 46500 | Active | Active | 0.47 | – | – | – | – | – | CC(C)C(Sc1nc2cc(Cl)ccc2s1)C(=O)NS(C)(=O)=O (stereo unspecified)
2 | inactive | – | – | 128% | 1.1 | – | – | inactive | – | – | CC(C)(Oc1ccc(C(=O)c2ccc(Cl)cc2)cc1)C(=O)NS(C)(=O)=O
3 | – | – | Active | 121% | 1.7 | – | – | inactive | 10700 | – | CC(C)(Oc1ccc(Cl)cc1)C(=O)NS(C)(=O)=O
4 | inactive | 68500 | Active | Active | 0.44 | – | – | – | – | Dose-dependent effect | CC(C)(Oc1ccc(CCNC(=O)c2ccc(Cl)cc2)cc1)C(=O)NS(C)(=O)=O
5 | – | – | – | – | 1.6 | – | – | inactive | – | – | CC(C)(Oc1ccc(Cl)cc1)C(=O)O
6 | – | – | Active | 118% | 1.55 | – | – | inactive | 7100 | – | Cc1ccc(C)c(OCCCC(C)(C)C(=O)NS(C)(=O)=O)c1

Continued, compound first:

Row | SMILES | Activity [1] | IC50 [2] [nM] | Activity [3] | Activity [4] | fold change (FC) [5] | IC50 [6] [nM] | inhibition [7] | inhibition [8] | EC50 [9] [nM] | inhibition [10]
7 | CS(=O)(=O)NC(=O)C(Sc1nc2cc(Cl)ccc2s1)c1ccccc1 (stereo unspecified) | inactive | 900 | – | 95.3% | 0.07 | 950 | Active | – | – | –
8 | CCCC(Sc1nc2cc(Cl)ccc2s1)C(=O)NS(C)(=O)=O (stereo unspecified) | inactive | 600 | Active | 80.9% | 0.28 | 890 | – | – | – | –
9 | CCCCCCC(Sc1nc2cc(Cl)ccc2s1)C(=O)NS(C)(=O)=O (stereo unspecified) | inactive | 5100 | – | Active | 0.04 | – | Active | – | – | –
10 | CCOc1ccc2nc(SC(C)C(=O)NS(C)(=O)=O)sc2c1 (stereo unspecified) | – | – | Active | Active | 1.84 | – | – | inactive | 1590 | –
11 | CCCC(Sc1nc2ccc(OCC)cc2s1)C(=O)NS(C)(=O)=O (stereo unspecified) | inactive | 8870 | Active | 137% | 0.36 | 480 | – | – | – | –
12 | CCCCC(Sc1nc2cc(Cl)ccc2s1)C(=O)NS(C)(=O)=O (stereo unspecified) | inactive | 800 | – | 117% | 0.08 | 600 | – | – | – | Dose-dependent effect
